# Screening data from PubChem BioAssay.
# Sampled rows, rich in hits. Any-hit rate of the full collection: about 2.5%.
# MEKK3 PB1 HTS: modulators of MEKK3-MEK5 PB1 binding, primary screen, biochemical, wildtype MEKK3, multiplex bead flow cytometry, Alexa488-MEK5. Mitogen-activated protein kinase kinase kinase 3 (Homo sapiens), Q99759. bead-based flow cytometry, Alexa488-MEK5 binding to MEKK3; actives lie on both sides; 0 = blocked by unlabeled MEK5, 100 = vehicle. binding response (% of control), % at 10 µM. 290,000 compounds, 1.4% hits;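 active = binding response more than 3 SD above or below the average of its plate-row segment, actives on both sides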;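 note: Alexa488 bead fluorescence after subtracting the streptavidin-only scavenger bead signal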
# T cell HTS: modulators of CD8 T cell-vesicle binding, primary screen, mouse 2C CD8+ T cells, flow cytometry; response (vesicle binding), % at 7 µM; 2C CD8+ T cell-vesicle binding; active compounds read low; AID 2052, 2009; 330,000 compounds, 0.068% hits;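 active = response, share of CD8 T cells binding vesicles, and their 90th percentile fluorescence all below set limits, cut at about 80% in these data, passing the limit was not always enough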;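 note: values below 100% mean blocked vesicle binding to the CD8+ T cells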
#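 System: murine 2C transgenic CD8+ T lymphocytes; also added: QL9-loaded Drosophila micro-vesicles; times: binding 1.5 h at 37 °C; measured by: flow cytometry, PE anti-B7-1 (FL2) versus Alexa647 anti-CD8 (FL8), PFA-fixed; control set: Peptide-free naked vesicles (low) and QL9 vesicles with 0.7% DMSO vehicle (high)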
# UCH37 inh: inhibitors of human UCH37 deubiquitinase, primary screen, biochemical, Ub-AMC cleavage, fluorescence. Ubiquitin carboxyl-terminal hydrolase isozyme L5 (Homo sapiens), Q9Y5K5. purified proteasome/UCH37. inhibition, % (concentration not given with the values). 330,000 compounds, 0.33% hits. AID 588478, 2011;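 active = mean inhibition over replicate wells above about 20%, limit read from the data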;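 note: 0% = compound-free wells with enzyme and 100% = wells lacking proteasome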
# Target sequence (Q9Y5K5 whole entry, looked up): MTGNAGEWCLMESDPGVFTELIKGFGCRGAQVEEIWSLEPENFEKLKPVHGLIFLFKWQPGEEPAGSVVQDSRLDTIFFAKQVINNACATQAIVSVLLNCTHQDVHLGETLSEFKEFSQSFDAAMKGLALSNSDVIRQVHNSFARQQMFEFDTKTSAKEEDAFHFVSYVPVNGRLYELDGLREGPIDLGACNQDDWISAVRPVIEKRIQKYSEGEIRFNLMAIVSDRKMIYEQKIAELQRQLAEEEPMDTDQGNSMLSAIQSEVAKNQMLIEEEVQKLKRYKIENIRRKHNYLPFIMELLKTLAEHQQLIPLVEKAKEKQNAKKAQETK
#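 Material: Human UCH37 enzyme supplied as purified proteasome complex | Schedule: 30 min preincubation with enzyme, 25 min cleavage at room temperature | Detection: AMC fluorescence 355/460 nm | Measure: % inhibition of Ub-AMC cleavage fluorescence | Controls: Wells without proteasome as full block, compound-free enzyme plus substrate as uninhibited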
# Rce1 inh: yeast Rce1p protease inhibitors, primary screen, biochemical, fluorescence, cell-free homogeneous. calls only. 290,000 compounds, 0.27% hits. yeast membranes, quenched prenylated peptide cleavage fluorescence;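 active = fall in fluorescence gain of 50% or more versus controls, with final raw signal at or below 3038400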;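 note: plate controls were neutral control wells for no effect and wells lacking membranes for full effect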
# Target sequence (Q03530 whole entry, looked up): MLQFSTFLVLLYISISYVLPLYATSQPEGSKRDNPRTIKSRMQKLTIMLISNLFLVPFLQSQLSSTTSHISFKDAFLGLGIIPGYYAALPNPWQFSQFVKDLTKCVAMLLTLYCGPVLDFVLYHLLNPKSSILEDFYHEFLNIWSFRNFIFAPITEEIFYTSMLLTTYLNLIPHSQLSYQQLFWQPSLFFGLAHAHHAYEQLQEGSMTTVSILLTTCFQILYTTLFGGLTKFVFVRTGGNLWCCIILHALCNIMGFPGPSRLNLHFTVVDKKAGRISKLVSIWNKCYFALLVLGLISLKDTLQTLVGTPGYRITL
# MEKK2 mut-MEK5: MEK5 binding signal on mutant MEKK2 PB1, primary screen, biochemical, multiplex bead flow cytometry, Alexa488-MEK5 | Alexa488-MEK5 binding to MEKK2 mutant | 290,000 compounds, 0.35% hits | AID 1530, 2009 | percent response, % at 10 µM; in the data active = percent response above about 24%, passing the limit was not always enough
# MEKK2wt PB1 HTS: modulators of MEK5 binding to wildtype MEKK2, primary screen, biochemical, multiplex bead flow cytometry, Alexa488-MEK5. AID 1531, 2009. 290,000 compounds, 1.1% hits. Alexa488-MEK5 binding to MEKK2 WT; actives lie on both sides. binding response (% of control), % at 10 µM; in the data active = binding response below about 67% or above about 130%
# * hit, by the source's call; i = inactive; x = no result given; + = active, no number; [ ] = dose if it differs, or a comment.
SMILES,MEKK3 PB1 HTS,T cell HTS,UCH37 inh,Rce1 inh,MEKK2 mut-MEK5,MEKK2wt PB1 HTS
CN1/C(=C\C=C2/SC(=S)N(CC(=O)O)C2=O)C(C)(C)c2ccccc21,145.0*,221.4,16.5,x,880.0*,805.0*
CCN(CC)C(=O)CN(c1cc(Cl)ccc1OC)S(C)(=O)=O,100.0,719.6,0.9,i,2.0,101.0
COc1cccc(CCN2CCC(CNS(=O)(=O)c3cc(-c4cc(C)no4)ccc3C)CC2)c1,103.0,287.2,1.2,i,23.0,140.0*
COc1cc2[nH]c(=O)n3nc(-c4ccccc4)nc3c2cc1OC,102.0,276.9,-52.5,i,3.0,99.0
COc1ccc(C(=O)CC(c2ccccc2)S(=O)(=O)c2ccc(C)cc2)cc1 (stereo not drawn),97.0,210.1,3.8,i,-2.0,100.0
N#CC1=C(N)NC(SCc2ccc(Cl)cc2)=C(C#N)C12CCCCC2,102.0,759.3,0.4,i,3.0,102.0
Cc1ccc(C)n1Cc1ccc(C(=O)O)cc1,97.0,204.6,29.9*,x,-4.0,96.0
O=C1Nc2cc(C(=O)NCCCN3CCCC3)ccc2S/C1=C/c1ccccc1F,103.0,484.8,7.0,i,13.0,138.0*
COC(=O)c1ccccc1-c1ccc(C(c2c(C)[nH][nH]c2=O)c2c(C)[nH][nH]c2=O)o1,88.0,192.5,3.5,i,-15.0,88.0
Cc1cc(C=c2sc3nc4ccccc4n3c2=O)c(C)n1-c1ccc(C(=O)O)cc1,x,x,-5.5,x,x,x
COc1ccc(-n2nc(C(=O)NCC(=O)N3CCN(Cc4ccccc4)CC3)c3ccccc3c2=O)cc1,99.0,443.8,x,+,-1.0,100.0
CCOC(C)=Nn1c2nc3ccccc3nc2c2c(=O)n(Cc3ccccc3Cl)c(C)nc21,x,x,4.8,x,x,x
Cc1sc2ncnc(NCC(C)(C)N3CCOCC3)c2c1C,106.0,56.2*,-0.4,i,7.0,102.0
CN(C)N=Cc1cc([N+](=O)[O-])ccc1O,x,x,10.5,x,x,x
CS(=O)(=O)Nc1ccccc1C(=O)Nc1cccc(Cl)c1,105.0,39.9,-9.3,+,2.0,102.0
O=C(Nc1ccc(Cl)cc1)NC1CCCC1Cc1ccco1 (stereo not drawn),109.0,267.3,1.9,i,5.0,116.0
CC(C)N1CCc2c(sc(NC(=O)c3ccc(C(=O)c4ccccc4)cc3)c2C(N)=O)C1,92.0,i,x,i,4.0,117.0
CCOc1ccc(C(Nc2cccnc2)c2cc(Cl)c3cccnc3c2O)cc1 (stereo not drawn),97.0,119.8,21.8*,i,-10.0,85.0
Cc1ccccc1NC(=O)COC(=O)COc1ccc2c(c1)CCC2,x,x,1.9,x,x,x
COc1cccc(C=NNC(=O)C(=O)Nc2ccccc2OC(F)(F)C(F)F)c1,x,x,-35.5,x,x,x
CN1C(=O)c2ccccc2N(C)C1c1ccccc1Cl (stereo not drawn),101.0,338.3,-402.4,+,7.0,102.0
Cc1ccc(C)c(S(=O)(=O)c2c(N)n(N=Cc3ccco3)c3nc4ccccc4nc23)c1,x,x,-83.8,x,x,x
O=C(CNc1ccc(F)cc1)NN=C1CCCc2ccccc21,x,x,5.4,x,x,x
CON=CC(=NNc1ccc(OC)cc1)C(=O)c1ccc(F)cc1,x,x,2.0,x,x,x
CCN1CCN(CCNC(=O)c2ccc3c(c2)N(Cc2ccc(F)cc2)C(=O)/C(=C/c2ccccc2)S3)CC1,118.0,323.2,6.2,i,117.0*,278.0*
SMILES,MEKK3 PB1 HTS,T cell HTS,UCH37 inh,Rce1 inh,MEKK2 mut-MEK5,MEKK2wt PB1 HTS
COc1ccc(-c2cc(C(F)(F)F)nc(SCC(=O)N(C)Cc3cn(C)nc3C)n2)cc1OC,107.0,107.7,x,+,-2.0,106.0
O=C(COC(=O)c1ccccc1Cc1ccccc1)NC1CCS(=O)(=O)C1 (stereo not drawn),87.0,i,3.6,+,-3.0,92.0
CCC(C=NNC(=O)c1ccccc1F)CC,x,x,1.9,x,x,x
Cc1ccc(CNC(=O)c2cc(-c3ccccc3)n(Cc3cc(C)no3)n2)cc1,x,566.5,23.5*,x,x,x
O=C1/C(=C/c2c[nH]c3ccccc23)CCC/C1=C\c1c[nH]c2ccccc12,89.0,310.2,5.5,i,96.0*,81.0
CC1CCCN(CCCNC(=O)c2ccc3c(c2)N(Cc2ccccc2F)C(=O)c2ccccc2S3(=O)=O)C1 (stereo not drawn),111.0,444.1,x,i,18.0,136.0*
Cc1c(C=O)c(Cl)n(C)c(=O)c1C#N,82.0,253.0,21.3*,i,-5.0,89.0
C/C(=N/Nc1ncc(Br)cn1)c1ccc(Br)cc1,103.0,285.4,x,i,-3.0,-2.0*
CCOCCCNC(c1ccccc1)c1ccncc1 (stereo not drawn),103.0,194.4,4.6,i,4.0,103.0
Cc1cc(C(=O)NN=C(CCC(=O)O)c2cccs2)c2ccccc2n1,x,x,4.9,x,x,x
COCCN1C(=O)/C(=C/c2ccc(Oc3ccc([N+](=O)[O-])cn3)c(OC)c2)SC1=Nc1ccccc1,105.0,242.7,6.5,+,4.0,94.0
CC(CC(=O)Nc1ccc(Cl)cc1)=NNC(=O)C(=O)N1CCCCC1,x,x,-1.3,x,x,x
O=C(Nc1ccccc1)N1CCc2c([nH]c3ccccc23)C1C(F)(F)F (stereo not drawn),101.0,31.6*,-1.7,i,4.0,98.0
O=C(CCCn1c(=O)[nH]c2ccc(Br)cc2c1=O)NCc1ccc(Cl)cc1,109.0,90.9,5.2,+,-3.0,103.0
Cc1cccc(CN2C(=O)c3ccccc3S(=O)(=O)c3ccc(C(=O)NCCCN4CCCC4)cc32)c1,106.0,i,1.8,i,15.0,141.0*
O=C(NC1CCS(=O)(=O)C1)/C(=C/c1ccc(Cl)cc1)NC(=O)c1ccccc1 (stereo not drawn),100.0,237.0,3.2,i,-1.0,96.0
CCOC(=O)/C(C#N)=C/Nc1ccccc1NS(=O)(=O)c1cccc(C(C)=O)c1,102.0,198.8,26.2*,x,-1.0,97.0
Nc1cccc2c1C(=O)N(Cc1cccc(Cl)c1)C2=O,104.0,485.5,-95.5,i,-5.0,97.0
CCOC(=O)c1c(C)[nH]c(C(=O)COC(=O)CCSc2ccccc2)c1C,105.0,255.8,-0.7,i,5.0,105.0
